L major viab: reduces viability of Leishmania major promastigotes | resazurin fluorescence viability | inhibition, % at 10 µM | 200,000 compounds, 9% hits | AID 1063; in the data active means inhibition above about 50%;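 further: promastigotes grown with compound for 44 hours at 28 °C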
TNAP act hiacc: TNAP (human) activation, high acceptor. P05186. 200,000 tested, under 10 active. purified TNAP, CDP-star luminescence, 1 M DEA, 30 min; active compounds read high; 0 = EDTA background, 1 = DMSO-only activity. activation factor at 20 µM. AID 1136;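 active means activation factor at least 2 at 20 µM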
Target sequence (P05186 whole entry, looked up): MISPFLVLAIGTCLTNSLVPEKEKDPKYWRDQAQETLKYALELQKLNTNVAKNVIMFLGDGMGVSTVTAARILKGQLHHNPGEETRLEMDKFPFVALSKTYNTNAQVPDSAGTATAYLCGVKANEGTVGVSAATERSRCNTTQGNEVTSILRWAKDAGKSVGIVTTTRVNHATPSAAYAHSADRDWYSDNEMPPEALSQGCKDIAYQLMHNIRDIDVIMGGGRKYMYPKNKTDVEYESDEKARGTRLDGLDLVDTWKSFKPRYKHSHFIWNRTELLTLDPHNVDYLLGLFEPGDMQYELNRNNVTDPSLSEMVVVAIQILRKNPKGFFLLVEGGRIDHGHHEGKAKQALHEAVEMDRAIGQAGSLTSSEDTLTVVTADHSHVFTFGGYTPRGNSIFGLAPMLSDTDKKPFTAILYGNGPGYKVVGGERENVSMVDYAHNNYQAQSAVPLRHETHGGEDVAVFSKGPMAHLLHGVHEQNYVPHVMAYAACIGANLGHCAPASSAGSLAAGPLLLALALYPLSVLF
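system = human TNAP | amount = enzyme diluted 1/800 final | reagent = 100 µM CDP-star substrate | signal = luminescent substrate turnover signal | dosing = one dose, 20 µM | benchmarks = EDTA negative control, DMSO positive control | measure = activation factor | timing = 30 min reaction, room temperature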
TNAP inh hiacc: blocks human TNAP under high phosphate acceptor concentration; P05186; purified TNAP, CDP-star luminescence, 1 M DEA; inhibition, % at 20 µM; 200,000 compounds, 0.03% hits;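 active means over 50% inhibition of tissue-nonspecific alkaline phosphatase at 20 µM in the single-dose screen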
HCT116 PTEN-null: PTEN-deleted cell growth suppression | AID 827 | HCT116 PTEN-null viability, CellTiter-Glo, 60 h; active compounds read low | viability, % at 10 µM | 140,000 compounds, 1.2% hits;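 active means viability at or below a set limit, 4 SD under the median of all tested compounds, cut at about 3.7% in these data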;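 further: PTEN knockout HCT116 line with beta catenin targeted HCT116 as companion control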
bCat KO growth: beta-catenin-lacking colon tumor cell growth suppression; 140,000 compounds, 1.5% hits; AID 818; HCT116 beta-catenin knockout viability, CellTiter-Glo, 60 h; active compounds read low; viability, % at 10 µM;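 active means viability at or under a set limit, the compound median less 4 SD, cut at about 6% in these data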
TNAP inh no acc: inhibitors of human TNAP without phosphate acceptor. AID 1012. purified TNAP, CDP-star luminescence, 30 min. 200,000 compounds, 0.26% hits. inhibition, % at 20 µM;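 active means tissue-nonspecific alkaline phosphatase inhibition above about 50% at 20 µM in the single-dose screen, limit read from the data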
Numbers stand for hits. This is a sample that favours compounds with a hit; in the whole collection about 9.6% have one here.

Screening CCOc1cc(N2CCOCC2)c(OCC)cc1NC(=O)COC(=O)[C@@H]1CCCN1S(=O)(=O)c1ccccc1F returned L major viab inactive, TNAP act hiacc inactive, TNAP inh hiacc inactive and TNAP inh no acc inactive.
CCN(C(=S)Nc1cc(S(=O)(=O)N2CCOCC2)ccc1Cl)c1cccc2ccccc12 was read as L major viab 65, TNAP act hiacc inactive, TNAP inh hiacc inactive, HCT116 PTEN-null inactive, bCat KO growth inactive and TNAP inh no acc inactive.
For CC(Sc1nc(N2CCOCC2)nc(N2CCOCC2)n1)C(=O)Nc1ccccc1 (stereo unspecified) the results were L major viab inactive, TNAP act hiacc inactive, TNAP inh hiacc inactive, HCT116 PTEN-null inactive, bCat KO growth inactive and TNAP inh no acc inactive.
`O=C(CNC(=O)c1ccc(F)cc1)N/N=C/c1cc(Br)ccc1OCc1ccccc1` gave L major viab 96, TNAP act hiacc inactive, TNAP inh hiacc inactive, HCT116 PTEN-null inactive, bCat KO growth inactive and TNAP inh no acc inactive.
For COc1cc(/C=N/NC(=O)CN2CCCCC2)ccc1OCc1ccc(Br)cc1 the results were L major viab 94, TNAP act hiacc inactive, TNAP inh hiacc inactive, HCT116 PTEN-null inactive, bCat KO growth inactive and TNAP inh no acc inactive.
`Cc1cccc(NC(=O)c2ccc(S(=O)(=O)N3CCOCC3)cc2)n1` gave L major viab inactive, TNAP act hiacc inactive, TNAP inh hiacc inactive and TNAP inh no acc inactive.
Screening COc1ccc(/C(CC2OC(=O)c3ccccc32)=N\NC(N)=O)cc1 (stereo unspecified) returned L major viab inactive, TNAP act hiacc inactive, TNAP inh hiacc inactive and TNAP inh no acc inactive.
Screening Cc1cc(N2CCCCC2)nc(N)n1 returned L major viab 52, TNAP act hiacc inactive, TNAP inh hiacc inactive, HCT116 PTEN-null inactive, bCat KO growth inactive and TNAP inh no acc inactive.
`Cc1c(C(=O)NCC2COc3ccccc3O2)oc2ccc(S(=O)(=O)N3CCOCC3)cc12` (stereo unspecified) gave L major viab inactive, TNAP act hiacc inactive, TNAP inh hiacc inactive, HCT116 PTEN-null inactive, bCat KO growth inactive and TNAP inh no acc inactive.
`COc1ccc(CCNC(=O)CCc2ccc(S(=O)(=O)NCC(C)C)cc2)cc1` gave L major viab inactive, TNAP act hiacc inactive, TNAP inh hiacc inactive, HCT116 PTEN-null inactive, bCat KO growth inactive and TNAP inh no acc inactive.
Screening COc1ccc(C(=O)C2CCCN(S(=O)(=O)C(C)C)C2)c(C)c1 (stereo unspecified) returned L major viab inactive, TNAP act hiacc inactive, TNAP inh hiacc inactive and TNAP inh no acc inactive.
`CCC(=O)c1ccc(OCC(O)CNCc2ccc(F)cc2)cc1` (stereo unspecified) gave L major viab 80, TNAP act hiacc inactive, TNAP inh hiacc inactive, HCT116 PTEN-null inactive, bCat KO growth inactive and TNAP inh no acc inactive.
Screening O=S(=O)(c1ccc(OCC(O)CN2CCN(c3ccccc3)CC2)cc1)N1CCOCC1 (stereo unspecified) returned L major viab inactive, TNAP act hiacc inactive, TNAP inh hiacc inactive, HCT116 PTEN-null inactive, bCat KO growth inactive and TNAP inh no acc inactive.
For COC(=O)c1ccc(/C=C(\C#N)C(=O)NC(C)c2ccccc2)cc1 (stereo unspecified) the results were L major viab 99, TNAP act hiacc inactive, TNAP inh hiacc inactive, HCT116 PTEN-null 1.6, bCat KO growth 3.7 and TNAP inh no acc inactive.
Screening COc1ccc(C(=O)COC(=O)c2cc(S(=O)(=O)NCc3ccccc3)ccc2O)cc1 returned L major viab inactive, TNAP act hiacc inactive, TNAP inh hiacc inactive and TNAP inh no acc inactive.
For COCCNCCCOc1ccc(Br)cc1Cl the results were L major viab 81, TNAP act hiacc inactive, TNAP inh hiacc inactive, HCT116 PTEN-null inactive, bCat KO growth inactive and TNAP inh no acc inactive.
`CCn1nc(C(=O)Nc2cccc3ccccc23)c(Cl)c1Cl` gave L major viab inactive, TNAP act hiacc inactive, TNAP inh hiacc inactive, HCT116 PTEN-null inactive, bCat KO growth inactive and TNAP inh no acc inactive.
For COc1cccc(C(=O)OCCN2CCCCC2)c1 the results were L major viab inactive, TNAP act hiacc inactive, TNAP inh hiacc inactive, HCT116 PTEN-null inactive, bCat KO growth inactive and TNAP inh no acc inactive.
`CCNCc1cc(Cl)c(OCc2ccccc2)c(OCC)c1` gave L major viab 100, TNAP act hiacc inactive, TNAP inh hiacc inactive and TNAP inh no acc inactive.
`Cc1cc(Nc2ccccc2)nc2cc(O)ccc12` gave L major viab 83, TNAP act hiacc inactive, TNAP inh hiacc inactive, HCT116 PTEN-null inactive, bCat KO growth inactive and TNAP inh no acc inactive.

Screens (PubChem)
